Results from article PMC7318171 (Journal of Clinical Pharmacology, 2020).

What was measured:
[1] = cited from earlier work
[2] = PBPK model input and disposition parameters
[3] = molecular target: T1, organic anion–transporting polypeptide 1B3 (Homo sapiens, UniProt Q9NPD5); test: Hepatic uptake transporter substrate assessment, OATP1B3; assay type: in vitro ADME
T1 sequence (Q9NPD5 1-702): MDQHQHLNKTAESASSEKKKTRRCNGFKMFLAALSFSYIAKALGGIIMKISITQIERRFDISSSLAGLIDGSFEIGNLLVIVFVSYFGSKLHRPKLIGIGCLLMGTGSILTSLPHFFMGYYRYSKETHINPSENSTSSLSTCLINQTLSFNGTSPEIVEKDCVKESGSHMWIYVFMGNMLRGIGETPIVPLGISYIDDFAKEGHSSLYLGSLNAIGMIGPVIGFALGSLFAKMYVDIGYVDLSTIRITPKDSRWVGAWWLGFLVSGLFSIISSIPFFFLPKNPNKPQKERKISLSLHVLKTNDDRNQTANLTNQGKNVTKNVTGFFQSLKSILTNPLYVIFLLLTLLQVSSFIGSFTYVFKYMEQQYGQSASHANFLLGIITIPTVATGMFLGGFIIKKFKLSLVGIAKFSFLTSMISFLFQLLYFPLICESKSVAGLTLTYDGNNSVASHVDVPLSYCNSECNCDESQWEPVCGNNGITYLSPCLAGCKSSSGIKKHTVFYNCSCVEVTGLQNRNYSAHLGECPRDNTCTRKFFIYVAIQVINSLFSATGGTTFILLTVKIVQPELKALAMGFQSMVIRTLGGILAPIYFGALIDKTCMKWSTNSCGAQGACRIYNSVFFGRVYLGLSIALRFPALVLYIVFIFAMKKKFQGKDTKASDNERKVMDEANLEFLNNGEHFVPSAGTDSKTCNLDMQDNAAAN

[4] = Mass balance study with 14C-labeled abemaciclib; assay type: in vivo, human
[5] = molecular target: T2, breast cancer resistance protein (Homo sapiens, UniProt Q9UNQ0); test: Efflux transporter substrate assessment in vitro, BCRP; assay type: in vitro ADME
T2 sequence (Q9UNQ0 1-655): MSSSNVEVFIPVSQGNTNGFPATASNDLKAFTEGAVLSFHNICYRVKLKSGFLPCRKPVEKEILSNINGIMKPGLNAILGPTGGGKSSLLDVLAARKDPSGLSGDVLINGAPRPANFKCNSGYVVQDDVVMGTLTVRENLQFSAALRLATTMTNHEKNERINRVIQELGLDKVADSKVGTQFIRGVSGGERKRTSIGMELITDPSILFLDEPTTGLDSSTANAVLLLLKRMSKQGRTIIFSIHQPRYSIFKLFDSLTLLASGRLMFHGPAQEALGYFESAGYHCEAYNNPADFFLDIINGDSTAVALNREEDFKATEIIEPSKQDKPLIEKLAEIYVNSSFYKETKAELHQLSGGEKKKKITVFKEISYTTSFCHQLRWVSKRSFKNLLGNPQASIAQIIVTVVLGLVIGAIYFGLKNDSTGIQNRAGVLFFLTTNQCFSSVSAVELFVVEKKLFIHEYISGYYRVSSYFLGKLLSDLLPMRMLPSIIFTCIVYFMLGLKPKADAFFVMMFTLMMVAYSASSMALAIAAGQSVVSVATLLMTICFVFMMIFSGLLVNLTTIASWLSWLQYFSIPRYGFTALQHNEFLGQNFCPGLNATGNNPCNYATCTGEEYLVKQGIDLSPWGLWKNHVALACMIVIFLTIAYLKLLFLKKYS

P‐glycoprotein = P‐glycoprotein (Homo sapiens, UniProt P08183); test: Efflux transporter substrate assessment in vitro, P-glycoprotein; assay type: in vitro ADME
[6] = Rifampin interaction study; assay type: in vivo, human
How it was run: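 Single oral 200‑mg dose given alone and again with rifampin 600 mg once daily. Plasma levels of parent and active metabolites were measured in both arms, and mean concentration–time profiles are shown with SDs. Cmax and AUC0‑∞ were taken, with Tmax as median (min‑max). The interaction was expressed as with/without‑rifampin ratios of AUC0‑∞ and Cmax.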

Absolute bioavailability = assay type: in vivo; conditions: human, plasma
[7] = Measured physicochemical properties
[8] = Biopharmaceutic properties; assay type: physicochemical
CDK4/cyclin D1 = conditions: read-out: CDK4/cyclin D1 half‐maximal inhibitory concentration, mean ± SD; measured in vitro; cited from earlier work
[9] = molecular target: T3, organic cation transporter 1 (Homo sapiens, UniProt O15245); test: Hepatic uptake transporter substrate assessment, OCT1; assay type: in vitro ADME
T3 sequence (O15245 1-554): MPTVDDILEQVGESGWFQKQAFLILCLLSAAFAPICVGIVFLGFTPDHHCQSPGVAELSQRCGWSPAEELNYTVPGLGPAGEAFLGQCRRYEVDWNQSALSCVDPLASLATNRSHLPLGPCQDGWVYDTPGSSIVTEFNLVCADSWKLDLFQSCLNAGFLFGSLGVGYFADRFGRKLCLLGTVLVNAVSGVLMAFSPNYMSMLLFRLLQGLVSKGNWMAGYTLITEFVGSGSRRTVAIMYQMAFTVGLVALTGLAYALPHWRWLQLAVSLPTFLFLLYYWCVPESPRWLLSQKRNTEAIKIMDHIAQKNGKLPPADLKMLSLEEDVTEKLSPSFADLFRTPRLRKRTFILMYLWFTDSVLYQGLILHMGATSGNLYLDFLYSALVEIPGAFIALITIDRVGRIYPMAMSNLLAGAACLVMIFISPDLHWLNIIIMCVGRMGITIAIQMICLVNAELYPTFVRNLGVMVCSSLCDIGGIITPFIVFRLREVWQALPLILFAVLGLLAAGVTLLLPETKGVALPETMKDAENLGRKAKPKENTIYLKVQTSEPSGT

[10] = Fraction unbound in plasma; assay type: in vitro ADME; conditions: human
[11] = cited from earlier work; remark: listed apart in the source
[12] = molecular target: T4, organic anion–transporting polypeptide 1B1 (Homo sapiens, UniProt Q9Y6L6); test: Hepatic uptake transporter substrate assessment, OATP1B1; assay type: in vitro ADME
T4 sequence (Q9Y6L6 1-691): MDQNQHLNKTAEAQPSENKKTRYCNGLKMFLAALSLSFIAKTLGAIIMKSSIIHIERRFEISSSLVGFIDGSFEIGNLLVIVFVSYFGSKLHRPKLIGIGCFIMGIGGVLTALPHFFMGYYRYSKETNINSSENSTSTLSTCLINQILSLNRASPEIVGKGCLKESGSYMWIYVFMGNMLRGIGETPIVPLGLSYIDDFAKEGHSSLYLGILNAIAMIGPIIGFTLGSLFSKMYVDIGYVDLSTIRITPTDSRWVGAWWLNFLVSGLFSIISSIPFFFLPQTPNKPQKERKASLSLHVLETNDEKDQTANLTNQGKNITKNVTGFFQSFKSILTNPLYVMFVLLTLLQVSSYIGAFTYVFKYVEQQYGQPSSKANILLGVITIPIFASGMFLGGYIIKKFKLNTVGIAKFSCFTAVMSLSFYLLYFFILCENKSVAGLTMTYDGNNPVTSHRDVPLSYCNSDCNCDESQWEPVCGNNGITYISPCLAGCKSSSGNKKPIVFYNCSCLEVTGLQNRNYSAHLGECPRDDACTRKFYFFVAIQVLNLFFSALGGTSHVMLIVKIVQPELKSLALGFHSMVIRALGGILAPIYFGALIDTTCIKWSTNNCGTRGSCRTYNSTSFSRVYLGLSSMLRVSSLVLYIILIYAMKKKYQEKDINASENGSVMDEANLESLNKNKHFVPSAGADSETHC

[13] = Clarithromycin interaction study; assay type: in vivo; conditions: both, human, plasma, po, 50 mg
[14] = both, human, plasma, po, 200 mg

Chain of P‐glycoprotein (P08183 whole entry): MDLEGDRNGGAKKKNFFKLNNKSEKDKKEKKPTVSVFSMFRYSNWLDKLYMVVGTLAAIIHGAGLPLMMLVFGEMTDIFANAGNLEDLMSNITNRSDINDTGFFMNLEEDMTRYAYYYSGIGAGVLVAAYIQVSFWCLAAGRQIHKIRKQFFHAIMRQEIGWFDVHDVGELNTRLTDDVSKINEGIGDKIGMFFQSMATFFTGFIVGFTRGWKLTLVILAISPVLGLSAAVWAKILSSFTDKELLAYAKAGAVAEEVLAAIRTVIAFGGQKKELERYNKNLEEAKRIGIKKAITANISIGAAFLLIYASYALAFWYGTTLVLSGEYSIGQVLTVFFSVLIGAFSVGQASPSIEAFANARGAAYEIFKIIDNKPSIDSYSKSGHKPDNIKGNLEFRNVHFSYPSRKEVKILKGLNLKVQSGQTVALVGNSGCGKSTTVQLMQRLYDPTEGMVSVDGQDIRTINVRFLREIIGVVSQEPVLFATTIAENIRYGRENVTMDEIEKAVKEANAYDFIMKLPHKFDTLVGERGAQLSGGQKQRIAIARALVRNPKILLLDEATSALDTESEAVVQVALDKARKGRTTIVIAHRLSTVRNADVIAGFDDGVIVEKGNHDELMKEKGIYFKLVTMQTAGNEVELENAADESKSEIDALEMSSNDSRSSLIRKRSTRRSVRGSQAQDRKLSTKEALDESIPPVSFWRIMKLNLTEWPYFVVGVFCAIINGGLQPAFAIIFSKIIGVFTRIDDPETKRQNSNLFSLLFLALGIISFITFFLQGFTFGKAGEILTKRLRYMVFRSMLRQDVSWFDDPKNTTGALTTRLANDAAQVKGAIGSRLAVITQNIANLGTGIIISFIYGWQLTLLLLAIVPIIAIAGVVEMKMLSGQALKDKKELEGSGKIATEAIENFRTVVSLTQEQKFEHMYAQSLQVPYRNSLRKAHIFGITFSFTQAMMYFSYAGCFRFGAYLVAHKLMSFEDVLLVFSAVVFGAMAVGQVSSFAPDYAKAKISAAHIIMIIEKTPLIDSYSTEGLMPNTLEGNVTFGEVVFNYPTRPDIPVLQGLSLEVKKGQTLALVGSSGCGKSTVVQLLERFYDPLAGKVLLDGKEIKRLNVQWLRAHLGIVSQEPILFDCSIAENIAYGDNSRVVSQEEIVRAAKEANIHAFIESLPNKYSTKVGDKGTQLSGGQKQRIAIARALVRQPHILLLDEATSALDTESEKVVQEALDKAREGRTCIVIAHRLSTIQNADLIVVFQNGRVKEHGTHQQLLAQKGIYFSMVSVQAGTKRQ

## Cc1ncc2n1-c1ccc(Cl)cc1C(c1ccccc1F)=NC2 [Midazolam]
[1]; IV midazolam with clarithromycin
  increase in AUC extrapolated to infinity: 3.5 fold

## COc1ccccc1Oc1c(NS(=O)(=O)c2ccc(C(C)(C)C)cc2)nc(-c2ncccn2)nc1OCCO [Bosentan]
[1]; bosentan 125 mg BID 5 days, ketoconazole 200 mg QD
  Cmax ratio with and without ketoconazole: 1.62

## CCN1CCN(Cc2ccc(Nc3ncc(F)c(-c4cc(F)c5nc(C)n(C(C)C)c5c4)n3)nc2)CC1 [Abemaciclib]
[2]; 200‐mg dose
  FG in the PBPK model: 0.74
[2]; 200‐mg oral dose, equation 5
  FG (fraction escaping first‐pass metabolism in the gut), calculated: approximately 0.77
[2]; 200‐mg oral dose, equations 2-4
  FH (fraction escaping first‐pass metabolism in the liver): 0.64
[3]
  substrate of organic anion–transporting polypeptide 1B3: not substrates
[4]; 14C study
  percentage of parent in feces: 6.76%
[4]; human mass balance study
  radioactivity excreted in urine: […]
[4]; human, urine, oral, 150 mg
  CL renal: […]
[4]; oral dose, estimated from mass balance study, equation 1
  Fa (fraction absorbed): 0.91
[5]
  substrate of breast cancer resistance protein: substrate
P‐glycoprotein
  substrate of P‐glycoprotein: substrate
[6]; [14]
  AUC: 4570 ng·h/mL
  half-life: 1510 min
[6]; with rifampin, observed
  decrease of AUC: 95%
Absolute bioavailability
  half-life: 1760 min
Absolute bioavailability; iv, 0.4 mg
  Vd: 8.93 L/kg
[7]; octanol/water
  logP: […]
[7]; pKa 2 (basic)
  pKa: 4.48
[8]
  permeability (in words): high permeability
  solubility (in words): high solubility
CDK4/cyclin D1
  IC50: […]
[9]
  substrate of organic cation transporter 1: not substrates
[10]
  fraction unbound: 0.0557
[11]; abemaciclib and active species
  increase of AUC by a high‐fat and high‐calorie meal: 9%
[11]; oral administration
  time of observed maximum plasma concentration: […]
[12]
  substrate of organic anion–transporting polypeptide 1B1: not substrates
[13]
  half-life: 1730 min
